EBV gp42 block: inhibitors of Epstein-Barr virus glycoprotein 42. Q1HVG2. 220,000 tested, 0.42% active. inhibition, % (tested at 21.74 µM). AID 1085. Fluorescence polarization binding assay, mP read-out; in the data active means inhibition above about 50%
Mcl1 Bid PPI: Mcl-1/Bid interaction inhibition; Q07820; TR-FRET Mcl-1/Bid-Dy647 peptide binding, 1536-well; inhibition, % at 21.7 µM; 220,000 tested, 0.97% active;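 active means compounds that cut the binding signal by more than half at the single screening dose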;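 further: His-tagged Mcl-1 with europium anti-His antibody binding Bid BH3 peptide; 0% = Mcl-1 plus peptide wells and 100% = peptide-only wells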
Mcl1-Noxa inh: Mcl-1/Noxa interaction inhibition. Q07820. TR-FRET Mcl-1/Noxa peptide binding, 2 h. inhibition, % at 21.7 µM. 220,000 tested, 1.5% active. AID 1022;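 active means compounds that cut the protein-peptide binding signal by more than 50% relative to plate controls in a single-dose test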;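 further: His-tagged Mcl-1 with rhodamine Noxa BH3 peptide and terbium anti-His antibody; 0% = Mcl-1 plus Noxa peptide wells and 100% = peptide-only wells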
MCL1 BIM primary: inhibitors of human MCL1 binding to BIM-BH3 peptide. AID 2057. inhibition, % at 10.9 µM. 320,000 tested, 0.68% active. GST-MCL1 / FITC-Bim-BH3 fluorescence polarization. Q07820;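 active means inhibition above the mean inhibition of all tested compounds plus 3 SD, set per campaign, cut at about 40% in these data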;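 further: 0% = DMSO wells and 100% = unlabeled Bim-BH3 peptide control; higher means more loss of mP so more displacement of Bim peptide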
RBBP9 inh: blocks human serine hydrolase RBBP9; recombinant RBBP9, FP-Rh probe fluorescence polarization; inhibition, % at 7.94 µM; 220,000 tested, 0.2% active; AID 1515;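 active means inhibition above the campaign mean of all tested compounds plus 3 SD, cut at about 14% in these data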;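 further: plate controls were DMSO wells with RBBP9 for no effect and wells lacking RBBP9 protein for full effect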
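Test system: recombinant human RBBP9. Quantity: 2.5 µM RBBP9 dispensing solution, before mixing. Detection: FP readout at 525/598 nm. Reagent: Serine-hydrolase probe FP-Rh, 375 nM pre-mixing. Measure: % inhibition. Control set: DMSO-treated enzyme wells and wells lacking RBBP9. Buffer or medium: Tris-NaCl-Pluronic buffer, pH 8.0. Times: preincubation 30 min plus labeling 45 min at 25 °C.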
Bim-Mcl-1: disrupts Bim peptide binding to human Mcl-1 | Q07820 | 190,000 tested, 0.1% active | Bead-based flow cytometry, Bim peptide-Mcl-1 binding | inhibition, % at 10 µM; in the data active means inhibition above about 40%;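 further: 0% = no compound tracer wells and 100% = peptide blocker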
BCLXL inh confirm: counter-screen for MCL1 inhibitors: confirmation of human Bcl-xL inhibitors. shares compounds with MCL1 BIM primary. GST-Bcl-xL / FITC-Bim BH3 peptide FP binding. inhibition, % at 10.9 µM. 1,700 tested, 54% active;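 active means inhibition above a cutoff equal to the mean inhibition of all tested compounds plus 3 SD, cut at about 30% in these data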;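 further: 0% = DMSO wells and 100% = unlabeled Bim BH3 control peptide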
Target sequence (Q07817 whole entry, looked up): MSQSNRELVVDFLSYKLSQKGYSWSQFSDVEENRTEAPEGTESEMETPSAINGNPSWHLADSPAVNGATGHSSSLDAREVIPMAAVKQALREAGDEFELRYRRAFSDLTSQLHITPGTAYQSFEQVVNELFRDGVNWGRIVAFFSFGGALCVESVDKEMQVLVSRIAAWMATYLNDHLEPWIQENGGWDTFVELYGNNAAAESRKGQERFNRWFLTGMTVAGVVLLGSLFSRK
MCL1 inh confirm: MCL1-BIM-BH3 interaction inhibition, confirmation. AID 2168. GST-MCL1 / FITC-Bim-BH3 fluorescence polarization. inhibition, % at 10.9 µM. 1,700 tested, 61% active. shares compounds with MCL1 BIM primary;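 active means inhibition above the average of all tested compounds plus 3 SD, cut at about 40% in these data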;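 further: 0% = DMSO wells and 100% = unlabeled Bim-BH3 control peptide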
* = called active by the depositor; i = inactive; . = not tested or not shown; + = active, no number. The list is not random: actives were taken first. Their share in the collection is about 2.2%.

SMILES	EBV gp42 block	Mcl1 Bid PPI	Mcl1-Noxa inh	MCL1 BIM primary	RBBP9 inh	Bim-Mcl-1	BCLXL inh confirm	MCL1 inh confirm
CN1/C(=C\C=C\C2=[N+](C)c3ccc4ccccc4c3C2(C)C)C(C)(C)c2ccccc21	97*	-168	i	+	132*	5	166*	200*
CN1CC=C2C(C#N)=C(N)C(C#N)(C#N)C(c3ccncc3)C2C1 (stereo not drawn)	.	.	.	164*	-6	8	37*	50*
C#C[C@]1(O)CC[C@H]2[C@@H]3CCC4=Cc5nc6nc7ccccc7n6cc5C[C@]4(C)[C@H]3CC[C@@]21C	.	.	.	60*	.	.	21	25
O=P(O)(O)C12CC3CC(CC(C3)C1)C2	-27	2	1	-7	2	-6	.	.
C=C(c1ccccc1)P(=O)(O)O	-9	14	30	-4	-12	-5	.	.
Oc1ccc2c3c1O[C@H]1c4[nH]c5ccccc5c4C[C@@]4(O)[C@@H](C2)N(CC2CC2)CC[C@]314	.	.	.	3	.	.	.	.
CN1CCN(c2ccc3c(c2)S(=O)(=O)c2ccccc2C3=O)CC1	.	.	.	85*	.	.	63*	84*

Source: PubChem (several laboratories)
